Screening data deposited in PubChem BioAssay by several laboratories.
Rows were chosen to be rich in hits. Some 11% of all compounds tested hit in one or more screens of this group.
SF-1 act = activators of human nuclear receptor SF-1. Q13285. CHO-K1 Gal4-SF-1 LBD luciferase reporter; % increase over DMSO SF-1-specific signal. activation, % at 10 µM. 65,000 tested, 1.9% active. AID 522;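 active = activation above the mean activation of all tested compounds plus 3 SD, cut at about 50% in these data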
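Test system: CHO-K1 cells co-transfected with Gal4 DBD–human SF-1 LBD, 5xGal4 luciferase reporter. Quantity: 4,000 cells per well. Compound: 10 µM only. Incubation: compound added 1 h post-seeding, 20 h exposure at 37 °C, 5% CO2. Detection: SteadyLite luciferase luminescence. Replication: one test per compound.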
Htt clearance = mutant huntingtin protein clearance; inhibition, % at 1.5 µM; 47,000 tested, 0.42% active; AID 853; HeLa Exon1htt(103Q)mCFP, aggregate imaging; zero = plate's median compound well;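 active = inhibition of aggregate fluorescence above about 70%, also judged a hit by eye on the cell image, limit read from the data, passing the limit was not always enough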;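 also: cells exposed to compound for three days before fixation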
RORa activator = activators of human nuclear receptor RORA | activation, % at 10 µM | CHO-K1 Gal4-RORA LBD luciferase reporter, luminescence; percent increase over mock-subtracted basal signal | 65,000 tested, 1.5% active;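 active = activation above the mean of all tested compounds plus 3 SD, cut at about 49% in these data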;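 also: 0% = DMSO-treated RORA cells and 100% = added signal equal to DMSO minus mock-transfected cells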
M1 antagonist = M1 muscarinic receptor (rat) antagonism; CHO-M1 cells, Fluo-4 calcium, ACh EC80 antagonist mode; stronger effect = lower value; B-score at 10 µM; 64,000 tested, 3.4% active;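 active = calcium fluorescence response, raw or row-and-column corrected B-score, differing from the plate sample mean either way at a set confidence level, mostly lower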
M1 agonist = agonists of M1 muscarinic receptor. CHO-M1 cells, Fluo-4 calcium fluorescence, agonist mode; stronger effect = higher value. B-score at 10 µM. 64,000 tested, 3% active. AID 626;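 active = fluorescence rise, raw or as B-score row- and column-corrected plate score, outside the 99.7% band of its plate's samples, either direction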
D1 allo mod = D1 dopamine receptor (human) allosteric modulation; P21728; HEK293 D1, CRE-luciferase, dopamine EC30 potentiation; actives deviate in either direction; B-score at 10 µM; 58,000 tested, 5.9% active; AID 641;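 active = luminescence count or its row- and column-corrected plate score outside the 99.7% band of the plate's sample wells, on either side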
Target sequence (P21728 whole entry, looked up): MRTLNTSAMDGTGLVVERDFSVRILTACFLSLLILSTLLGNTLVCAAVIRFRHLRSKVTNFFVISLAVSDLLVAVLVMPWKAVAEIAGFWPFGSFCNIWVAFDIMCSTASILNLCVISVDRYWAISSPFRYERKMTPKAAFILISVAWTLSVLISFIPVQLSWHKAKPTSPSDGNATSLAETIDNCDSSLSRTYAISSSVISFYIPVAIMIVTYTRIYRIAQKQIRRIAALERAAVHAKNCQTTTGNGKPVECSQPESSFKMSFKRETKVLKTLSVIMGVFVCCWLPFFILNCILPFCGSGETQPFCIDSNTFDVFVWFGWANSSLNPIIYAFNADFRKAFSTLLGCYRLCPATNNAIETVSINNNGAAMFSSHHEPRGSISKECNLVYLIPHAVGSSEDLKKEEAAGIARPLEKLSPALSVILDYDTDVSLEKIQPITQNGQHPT
M1 antag conf = M1 muscarinic receptor (rat) antagonism, confirmed; CHO-M1 cells, Fluo-4 calcium, ACh EC80 antagonism; stronger effect = lower value; AID 677; shares compounds with M1 antagonist; 1,700 tested, 43% active; calcium response (max-min fluorescence) at 10 µM;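 active = calcium response below the same-plate mean of wells given acetylcholine alone at its 80%-effect dose, minus 3 SD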;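 also: raw fluorescence intensity difference in arbitrary instrument units and not normalized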
mGluR4 antag = selectivity test for M1 antagonists: human mGluR4 receptor; CHO-mGluR4 calcium flux, Fluo-4 fluorescence, glutamate EC80; stronger effect = lower value; fluorescence response (max-min) at 10 µM; shares compounds with M1 antagonist; 1,700 tested, 0.9% active;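 active = fluorescence response below the plate's average for near-maximal glutamate wells, less 3 SD of those wells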;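 also: raw unnormalized fluorescence span taken in the window right after glutamate addition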
An asterisk follows results filed as active.

Results for O=C(c1ccco1)c1cn(CC(=O)N2CCCCC2)c2ccccc12 ?
SF-1 act: 9; RORa activator: 0; M1 antagonist: 0.49; M1 agonist: 1; D1 allo mod: -0.34

How did COC(=O)C1=C(C)N=C2SCCC(=O)N2C1/C=C/c1ccccc1 (stereo unspecified) do in these assays?
SF-1 act: 2; Htt clearance: -9; RORa activator: -3; M1 antagonist: -4.5*; M1 agonist: 0.59; D1 allo mod: 0.25; M1 antag conf: 253*; mGluR4 antag: 222

What do the screens show for `Cc1ccc2[nH]c3c(c2c1)CN(C(=O)CN1CCSCC1)CC3`?
SF-1 act: -2; Htt clearance: 31; RORa activator: -6; M1 antagonist: -3.1*; M1 agonist: 1.4; D1 allo mod: -0.36; M1 antag conf: 476; mGluR4 antag: 223

How did Cc1cc(C)nc(N2CCN(c3nc(C)cc(C)n3)CC2)n1 do in these assays?
SF-1 act: 1; RORa activator: -5; M1 antagonist: -7.7*; M1 agonist: -0.26; D1 allo mod: -0.84; M1 antag conf: 719; mGluR4 antag: 217

How did COc1ccc(Cl)cc1NC(=O)C1CSC(c2ccncc2)=N1 (stereo unspecified) do in these assays?
SF-1 act: 35; RORa activator: 7; M1 antagonist: 0.023; M1 agonist: 0.24; D1 allo mod: 2.5

Results for CCOc1ccc(N2CC(C(=O)Nc3cccc(C)c3C)CC2=O)cc1 (stereo unspecified) ?
SF-1 act: -9; Htt clearance: 21; RORa activator: -11; M1 antagonist: -0.32; M1 agonist: 0.64; D1 allo mod: -0.58

How did C/C(N)=C(/C#N)C(=O)COC(=O)CCC1CCCC1 do in these assays?
Htt clearance: 1

What do the screens show for `Cc1nc2sccn2c(=O)c1CCN1CCC(=C(c2ccc(F)cc2)c2ccc(F)cc2)CC1`?
SF-1 act: 2; RORa activator: 0; M1 antagonist: -5.1*; M1 agonist: -0.015; D1 allo mod: -2.9; M1 antag conf: 324*; mGluR4 antag: 292

How did O=C(Nc1ccc(-c2nc3cccnc3s2)cc1)c1ccc(Br)o1 do in these assays?
SF-1 act: 27; RORa activator: 39; M1 antagonist: -0.15; M1 agonist: 0.6; D1 allo mod: 0.48

How did CC(C)(C)N(Cc1ccccc1)C(=O)c1ccc2c(c1)OCCO2 do in these assays?
SF-1 act: -17; Htt clearance: -20; RORa activator: -15; M1 antagonist: -1.8*; M1 agonist: 0.059; D1 allo mod: -0.055; M1 antag conf: 483; mGluR4 antag: 204

Results for CCCN(CC1CC1)C(=O)COC(=O)c1[nH]c(C)c(C(=O)OCC)c1C ?
Htt clearance: 0

Results for CCCCn1c(SCc2cc(=O)n3ccsc3n2)nc2cc(C(=O)OC)ccc2c1=O ?
SF-1 act: 7; RORa activator: -12; M1 antagonist: -1.1; M1 agonist: -0.45; D1 allo mod: -0.75

Results for Cc1ccc2c(c1)[nH]c1c(=O)n(CCN3CCNCC3)cnc12 ?
SF-1 act: 13; Htt clearance: -50; RORa activator: 10; M1 antagonist: 0.55; M1 agonist: -2; D1 allo mod: -0.35

What do the screens show for `COc1ccc(C(=O)C(CN2CCCC2)c2ccccc2)cc1` (stereo unspecified)?
SF-1 act: -3; RORa activator: -36; M1 antagonist: -7.4*; M1 agonist: 0.00053; M1 antag conf: 239*; mGluR4 antag: 240

What do the screens show for `C=CCn1c(=N)c(C#N)cc2c(=O)n3ccccc3nc21`?
Htt clearance: 6

Results for COc1ccc(CCn2c(SCC(=O)Nc3cc(C)on3)nc3ccsc3c2=O)cc1OC ?
SF-1 act: -1; Htt clearance: -15; RORa activator: -5; M1 antagonist: -1.7*; M1 agonist: 2.9; D1 allo mod: -0.44; M1 antag conf: 596; mGluR4 antag: 212
